Assay results reported in PMC4582152 (International Journal of Biological Sciences, 2015).

Legend:
[1] = test system: DhelOBP21-T119N mutant; test: Competitive fluorescence binding assay with 1-NPN as probe, mutant T119N; parameters: species or system Dastarcus helophoroides; conditions: for Binding ability of mutant T119N compared with DhelOBP-WT: pH 7.4; for Binding affinity of mutant T119N compared with DhelOBP-WT: pH 5.0
Procedure, shortened: (§1)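 Competitive displacement at pH 7.4 or pH 5.0: 2 μM recombinant protein with a standard concentration of 1-NPN, titrated with aliquots of odorant volatiles (stocks in methanol). Fluorescence is read as for the 1-NPN titration. IC50 is the competitor concentration that halves the initial fluorescence. Ki = IC50/(1+[1-NPN]/K1-NPN), using the Scatchard Kd. Three independent measurements; reported as 1/Ki*1000.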

[2] = test system: DhelOBP21-I84N mutant; test: Competitive fluorescence binding assay with 1-NPN as probe, mutant I84N; parameters: species or system Dastarcus helophoroides
Procedure, shortened: as §1

Row | Binding ability of mutant T119N compared with DhelOBP-WT [1] | Binding affinity of mutant I84N compared with DhelOBP-WT ([2]; pH 5.0) | Binding affinity of mutant T119N compared with DhelOBP-WT [1] | Binding affinity of mutant I84N compared with DhelOBP-WT ([2]; pH 7.4) | SMILES
1 | greater binding ability | relatively higher affinities | – | – | Cc1cc(C(C)(C)C)c(O)c(C(C)(C)C)c1 [Butylated hydroxytoluene, butylated hydroxytoluene]
2 | – | did not show any apparent difference | did not show any apparent difference | – | CC12CCC(CC1=O)C2(C)C (stereo not shown) [Camphor, camphor]

Further lines, the compound ahead of its results:

Row | SMILES | Binding ability of mutant T119N compared with DhelOBP-WT [1] | Binding affinity of mutant I84N compared with DhelOBP-WT ([2]; pH 5.0) | Binding affinity of mutant T119N compared with DhelOBP-WT [1] | Binding affinity of mutant I84N compared with DhelOBP-WT ([2]; pH 7.4)
3 | C=C1C2CCC(C2)C1(C)C (stereo not shown) [Camphene, camphene] | declined significantly | did not show any apparent difference | did not show any apparent difference | –
4 | C=CC(=C)CCC=C(C)C [Myrcene, myrcene] | declined significantly | – | – | –
5 | CC1=CCC(=C(C)C)CC1 [Terpinolene] | – | – | relatively higher affinity | better than with DhelOBP-WT
